pIC50: −log10 of the molar value.
Tests used:
[1] = Metabolic stability in ICR mouse liver microsomes at 1 uM measured at 30 min in absence of NADPH; format: ADME, Microsome; details: read-out: Stability
Summary of the method: (§1)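 Test compound at 1 μM incubated with female ICR mouse liver microsomes (0.5 mg protein/mL) for 30 min at 37 °C, with or without NADPH. Result reported as % parent remaining at 30 min.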

[2] = Metabolic stability in ICR mouse liver microsomes at 1 uM measured at 30 min in presence of NADPH; format: ADME, Microsome; details: read-out: Stability; summary of the method: as §1
[3] = Lipophilicity, log D of the compound; format: physicochemical; details: octanol/water
[4] = Passive permeability of the compound by PAMPA; format: ADME; details: read-out: permeability
Summary of the method: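 PAMPA passive diffusion with compound at a final concentration of 200 μM. Effective permeability Pe (nm/s) and membrane retention R (%) reported. Ranitidine and metoprolol served as controls.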

MDA-MB-231 = experiment: Cytotoxicity against human MDA-MB-231 cells assessed as growth inhibition by SRB assay; format: functional
[5] = Inhibition of HDAC by fluorescence assay
NUGC-3 = experiment: Cytotoxicity against human NUGC3 cells assessed as growth inhibition by SRB assay; format: functional
[6] = Cmax in Balb/c mouse at 30 mg/kg, po; format: ADME, organism-based; set-up: dose 30 mg/kg, route oral; details: in vivo
Summary of the method: (§2)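 Balb/c mice dosed iv at 10 mg/kg or orally (20 or 30 mg/kg). Plasma concentration–time profiles averaged over three animals per time point. Parameters come from noncompartmental analysis. Oral AUC runs 0–5 h and iv AUC runs 0 to infinity.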

[7] = AUC (0 to 5 hrs) in Balb/c mouse at 30 mg/kg, po; format: ADME, organism-based; set-up: dose 30 mg/kg, route oral; details: plasma; summary of the method: as §2
[8] = Tmax in Balb/c mouse at 30 mg/kg, po; format: ADME, organism-based; set-up: dose 30 mg/kg, route oral; details: in vivo; summary of the method: as §2
HCT-15 = experiment: Cytotoxicity against human HCT15 cells assessed as growth inhibition by SRB assay; format: functional
[9] = AUC (0 to infinity) in Balb/c mouse at 10 mg/kg, iv; format: ADME, organism-based; set-up: time infinity, dose 10 mg/kg, route intravenous; details: plasma; summary of the method: as §2
ACHN = experiment: Cytotoxicity against human ACHN cells assessed as growth inhibition by SRB assay; format: functional
[10] = Volume of distribution at steady state in Balb/c mouse at 10 mg/kg, iv; format: ADME, organism-based; set-up: dose 10 mg/kg, route intravenous; details: in vivo, read-out: Vdss; summary of the method: as §2
PC-3 = experiment: Cytotoxicity against human PC3 cells assessed as growth inhibition by SRB assay; format: functional, cell-based
[11] = Half life in Balb/c mouse at 30 mg/kg, po; format: ADME, organism-based; set-up: dose 30 mg/kg, route oral; details: in vivo; summary of the method: as §2
[12] = Apparent permeability across apical to basolateral side in human Caco2 cells at 100 uM; format: ADME, cell-based; details: Caco-2
[13] = Oral bioavailability in Balb/c mouse at 30 mg/kg; format: ADME, organism-based; details: in vivo; summary of the method: as §2
NCI-H23 = experiment: Cytotoxicity against human NCI-H23 cells assessed as growth inhibition by SRB assay; format: functional
[14] = Clearance in Balb/c mouse at 10 mg/kg, iv; format: ADME, organism-based; set-up: dose 10 mg/kg, route intravenous; details: in vivo; summary of the method: as §2
[15] = Half life in Balb/c mouse at 10 mg/kg, iv; format: ADME, organism-based; set-up: dose 10 mg/kg, route intravenous; details: in vivo; summary of the method: as §2
[16] = Half life in Balb/c mouse at 20 mg/kg, po; format: ADME, organism-based; set-up: dose 20 mg/kg, route oral; details: in vivo; summary of the method: as §2
[17] = Tmax in Balb/c mouse at 20 mg/kg, po; format: ADME, organism-based; set-up: dose 20 mg/kg, route oral; details: in vivo; summary of the method: as §2
[18] = AUC (0 to 5 hrs) in Balb/c mouse at 20 mg/kg, po; format: ADME, organism-based; set-up: dose 20 mg/kg, route oral; details: plasma; summary of the method: as §2
[19] = Oral bioavailability in Balb/c mouse at 20 mg/kg; format: ADME, organism-based; details: in vivo; summary of the method: as §2
[20] = Cmax in Balb/c mouse at 20 mg/kg, po; format: ADME, organism-based; set-up: dose 20 mg/kg, route oral; details: in vivo; summary of the method: as §2

Structure (SMILES)	remaining at 0.5 h, 1 µM [1]	remaining at 0.5 h, 1 µM [2]	logD [3]	Papp [4]	pIC50 [5]	GI50 (MDA-MB-231)	GI50 (NUGC-3)	GI50 (HCT-15)	GI50 (ACHN)	GI50 (PC-3)	GI50 (NCI-H23)	other results
O=C(CCC1=CCN(Cc2ccc(F)cc2)C1=O)NO	91.4%	87.7%	0.571	1.93 ×10⁻⁶ cm/s	7.22	1.94 µM	6.06 µM	4.07 µM	5.99 µM	5.31 µM	4.67 µM	Cmax [6]: 2300 ng/mL; AUC(0-t) at 4 h [7]: 1180 ng·h/mL; Tmax [8]: 0.25 h; AUC(0-inf) [9]: 1280 ng·h/mL; Vd [10]: 1.8 L/kg; half-life [11]: 1.1 h; Papp A→B at 100 µM [12]: 7.8 ×10⁻⁶ cm/s; bioavailability [13]: 30.6%; clearance [14]: 130 mL/min/kg; half-life [15]: 2.6 h
CC(C)(C)c1ccc(CN2CC=C(CCC(=O)NO)C2=O)cc1	79%	58.2%	2.1	2.19 ×10⁻⁶ cm/s	7.00	0.69 µM	0.72 µM	0.57 µM	0.86 µM	1.83 µM	0.42 µM	half-life [16]: 13.6 h; Tmax [17]: 0.25 h; AUC(0-inf) [9]: 3440 ng·h/mL; AUC(0-t) at 4 h [18]: 739 ng·h/mL; bioavailability [19]: 10.7%; Vd [10]: 1.6 L/kg; Cmax [20]: 462 ng/mL; clearance [14]: 48.3 mL/min/kg; half-life [15]: 7.8 h
O=C(CCC1=CCN(Cc2cc(C(F)(F)F)cc(C(F)(F)F)c2)C1=O)NO	40.5%	35.7%	2.4	2.83 ×10⁻⁶ cm/s								
N#Cc1cccc(CN2CC=C(CCC(=O)NO)C2=O)c1			0.236		6.80	3.6 µM	4.12 µM	> 10 µM	7.75 µM	7.92 µM	4.08 µM	
N#Cc1ccc(CN2CC=C(CCC(=O)NO)C2=O)cc1			0.197		6.82	5.38 µM	> 10 µM	> 10 µM	> 10 µM	> 10 µM	2.32 µM	
O=C(CCC1=CCN(CCc2cccc([N+](=O)[O-])c2)C1=O)NO			0.633		5.97	3.18 µM	6.57 µM	> 10 µM	5.7 µM	8.69 µM	4.39 µM	

More lines, main results first:

remaining at 0.5 h, 1 µM [1]	remaining at 0.5 h, 1 µM [2]	logD [3]	Papp [4]	pIC50 [5]	Structure (SMILES)	GI50 (MDA-MB-231)	GI50 (NUGC-3)	GI50 (HCT-15)	GI50 (ACHN)	GI50 (PC-3)	GI50 (NCI-H23)	other results
51%	38.1%	2.25	6.53 ×10⁻⁶ cm/s		CC(C)(C)c1ccc(CCN2CC=C(CCC(=O)NO)C2=O)cc1							
57.6%	35.3%	2.7	1.5 ×10⁻⁶ cm/s		CC(C)(C)c1ccc(CCCN2CC=C(CCC(=O)NO)C2=O)cc1							
34.6%	24.9%	2.17	0.494 ×10⁻⁶ cm/s		O=C(CCC1=CCN(CCCCc2ccc(Cl)cc2)C1=O)NO							
100%	84%	1.26	1.02 ×10⁻⁶ cm/s		O=C(CCC1=CCN(Cc2ccc(Br)cc2)C1=O)NO							Cmax [6]: 2710 ng/mL; AUC(0-t) at 4 h [7]: 3110 ng·h/mL; Tmax [8]: 0.15 h; AUC(0-inf) [9]: 2330 ng·h/mL; Vd [10]: 4.1 L/kg; half-life [11]: 3.1 h; bioavailability [13]: 44.6%; clearance [14]: 71.7 mL/min/kg; half-life [15]: 2.8 h
		0.594		5.83	O=C(CCC1=CCN(CCc2ccc([N+](=O)[O-])cc2)C1=O)NO	4.97 µM	> 10 µM	> 10 µM	8.96 µM	> 10 µM	7.8 µM	
